The results in this text go back to ChEMBL document CHEMBL1148475, “Nonpeptide luteinizing hormone-releasing hormone antagonists derived from erythromycin A: design, synthesis, and biological activity of cladinose replacement analogues” (J Med Chem, 2004).

Test [1] deals with T1, Gonadotropin-releasing hormone receptor (Homo sapiens, UniProt P30968).
T1 sequence (P30968 whole entry): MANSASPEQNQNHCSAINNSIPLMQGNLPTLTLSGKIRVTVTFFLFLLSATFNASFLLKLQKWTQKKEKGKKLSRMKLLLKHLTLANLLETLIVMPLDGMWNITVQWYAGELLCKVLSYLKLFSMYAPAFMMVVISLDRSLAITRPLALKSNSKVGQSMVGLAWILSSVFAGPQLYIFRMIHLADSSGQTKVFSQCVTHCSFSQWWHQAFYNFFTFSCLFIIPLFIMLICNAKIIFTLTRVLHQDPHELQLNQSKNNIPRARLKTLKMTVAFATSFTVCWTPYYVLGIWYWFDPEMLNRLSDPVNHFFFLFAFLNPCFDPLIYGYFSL
Briefly: In vitro binding affinity was determined against human Luteinizing hormone-releasing hormone (LHRH) receptor cloned in CHO cells. Type of test: cell-based.

Test [2] concerns the target T1, Gonadotropin-releasing hormone receptor. In words: In vitro binding affinity to human luteinizing hormone-releasing hormone (LHRH) receptor cloned in CHO cells. Type of test: cell-based.
In test [3] the target is T2, Gonadotropin-releasing hormone receptor (Rattus norvegicus, UniProt P30969).
T2 sequence (P30969 whole entry): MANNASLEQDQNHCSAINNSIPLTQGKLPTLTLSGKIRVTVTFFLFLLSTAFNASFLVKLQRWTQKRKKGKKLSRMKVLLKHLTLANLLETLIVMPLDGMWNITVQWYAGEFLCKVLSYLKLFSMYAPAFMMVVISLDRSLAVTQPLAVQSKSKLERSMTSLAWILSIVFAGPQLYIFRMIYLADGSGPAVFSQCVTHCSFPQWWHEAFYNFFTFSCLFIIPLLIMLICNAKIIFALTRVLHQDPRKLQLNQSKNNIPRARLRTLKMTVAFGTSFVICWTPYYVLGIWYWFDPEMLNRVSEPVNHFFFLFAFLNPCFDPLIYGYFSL
Briefly: In vitro binding affinity to rat luteinizing hormone-releasing hormone (LHRH) receptor cloned in CHO cells. Type of test: cell-based.

In test [4] the target is Gonadotropin-releasing hormone receptor (Rattus norvegicus, UniProt P30969). Briefly: In vitro binding ability against Luteinizing hormone-releasing hormone release in rat pituitary cells. Type of test: cell-based, Pituitary gland cell. The settings on record: read-out: pA2 (converted). The gist of the method: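 Functional antagonism of LH release measured in cultured rat pituitary cells; potency expressed as pA2.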

Regarding `CC[C@H]1OC(=O)[C@H](C)[C@@H](OC(=O)N2CCOC2)[C@H](C)[C@@H](OC2O[C@H](C)C[C@H](N(C)C(C)C)[C@H]2O)[C@@](C)(OC)C[C@@H](C)C(=O)[C@H](C)[C@H]2N(CCc3ccc(Cl)cc3)C(=O)O[C@]12C` (stereo partly drawn), the inhibition constant Ki (in general, a measure of affinity in units of concentration, obtained from inhibition or displacement) in test [1] is 200 nM.

Consider `CC[C@H]1OC(=O)[C@H](C)[C@@H](O)[C@H](C)[C@@H](OC2O[C@H](C)C[C@H](N(C)C(C)C)[C@H]2O)[C@@](C)(OC)C[C@@H](C)C(=O)[C@H](C)[C@H]2N(CCc3ccc(Cl)cc3)C(=O)O[C@]12C` (stereo partly drawn), for which the Ki was 10000 nM in test [2] and 2510 nM in test [3].

As to `CC[C@H]1OC(=O)[C@H](C)[C@@H](OC(=O)N2C(=O)OC[C@@H]2C)[C@H](C)[C@@H](OC2O[C@H](C)C[C@H](N(C)CC3CC3)[C@H]2O)[C@@](C)(OC)C[C@@H](C)C(=O)[C@H](C)[C@H]2N(CCc3ccc(F)c(Cl)c3)C(=O)O[C@]12C` (stereo partly drawn), the Ki in test [2] is 0.331 nM; in test [3] it was 0.107 nM. Moreover, in test [4], the Kb is 0.479 nM.

For `CC[C@H]1OC(=O)[C@H](C)[C@@H](OC(=O)N2CCNC2=O)[C@H](C)[C@@H](OC2O[C@H](C)C[C@H](N(C)C(C)C)[C@H]2O)[C@@](C)(OC)C[C@@H](C)C(=O)[C@H](C)[C@H]2N(CCc3ccc(Cl)cc3)C(=O)O[C@]12C` (stereo partly drawn), the inhibition constant Ki was 2040 nM in test [2] and 219 nM in test [3].

Regarding `CC[C@H]1OC(=O)[C@H](C)[C@@H](OC(=O)N2CCCC2)[C@H](C)[C@@H](OC2O[C@H](C)C[C@H](N(C)C(C)C)[C@H]2O)[C@@](C)(OC)C[C@@H](C)C(=O)[C@H](C)[C@H]2N(CCc3ccc(Cl)cc3)C(=O)O[C@]12C` (stereo partly drawn), the Ki was 1620 nM in test [2] and 112 nM in test [3].

Take `CC[C@H]1OC(=O)[C@H](C)[C@@H](OC(=O)N2CC(C)OC2=O)[C@H](C)[C@@H](OC2O[C@H](C)C[C@H](N(C)C(C)C)[C@H]2O)[C@@](C)(OC)C[C@@H](C)C(=O)[C@H](C)[C@H]2N(CCc3ccc(Cl)cc3)C(=O)O[C@]12C` (stereo partly drawn): the Ki in test [2] is 36.3 nM; in test [3] it was 7.94 nM.

For the molecule `CC[C@H]1OC(=O)[C@H](C)[C@@H](OC(=O)C2CCOC2)[C@H](C)[C@@H](OC2O[C@H](C)C[C@H](N(C)C(C)C)[C@H]2O)[C@@](C)(OC)C[C@@H](C)C(=O)[C@H](C)[C@H]2N(CCc3ccc(Cl)cc3)C(=O)O[C@]12C` (stereo partly drawn), the Ki was 214 nM in test [2] and 14.1 nM in test [3].

As for `CC[C@H]1OC(=O)[C@H](C)[C@@H](OC(=O)CC(C)C)[C@H](C)[C@@H](OC2O[C@H](C)C[C@H](N(C)C(C)C)[C@H]2O)[C@@](C)(OC)C[C@@H](C)C(=O)[C@H](C)[C@H]2N(CCc3ccc(Cl)cc3)C(=O)O[C@]12C` (stereo partly drawn), the values for the Ki in test [2] and in test [3] were 2040 nM and 141 nM, respectively.

As for `CC[C@H]1OC(=O)[C@H](C)[C@@H](OC(=O)N2C(=O)OC[C@@H]2C)[C@H](C)[C@@H](OC2O[C@H](C)C[C@H](N(C)C3CCCC3)[C@H]2O)[C@@](C)(OC)C[C@@H](C)C(=O)[C@H](C)[C@H]2N(CCc3ccc(Cl)cc3)C(=O)O[C@]12C` (stereo partly drawn), the Ki in test [2] was 38 nM; in test [3] it was 1.17 nM.

In the case of `CC[C@H]1OC(=O)[C@H](C)[C@@H](OC2C[C@@](C)(OC)[C@@H](O)[C@H](C)O2)[C@H](C)[C@@H](OC2O[C@H](C)C[C@H](N(C)C(C)C)[C@H]2O)[C@@](C)(OC)C[C@@H](C)C(=O)[C@H](C)[C@H]2N(CCc3ccc(Cl)cc3)C(=O)O[C@]12C` (stereo partly drawn), the Ki in test [2] was 22.4 nM; in test [3] it was 4.47 nM.

For the molecule `CC[C@H]1OC(=O)[C@H](C)[C@@H](OC(=O)N2C(=O)OC[C@@H]2C)[C@H](C)[C@@H](OC2O[C@H](C)C[C@H](N(C)C(C)C)[C@H]2O)[C@@](C)(OC)C[C@@H](C)C(=O)[C@H](C)[C@H]2N(CCc3ccc(Cl)c(Cl)c3)C(=O)O[C@]12C` (stereo partly drawn), the Ki was 15.1 nM in test [2] and 0.234 nM in test [3]. Moreover, the Kb in test [4] is 1.78 nM.

In the case of `CC[C@H]1OC(=O)[C@H](C)[C@@H](OC(=O)N2CCOC2=O)[C@H](C)[C@@H](OC2O[C@H](C)C[C@H](N(C)C(C)C)[C@H]2O)[C@@](C)(OC)C[C@@H](C)C(=O)[C@H](C)[C@H]2N(CCc3ccc(Cl)cc3)C(=O)O[C@]12C` (stereo partly drawn), the results for the Ki in test [2] and in test [3] were 115 nM and 2.14 nM, respectively.

Take `CC[C@H]1OC(=O)[C@H](C)[C@@H](OC(=O)N2C(=O)O[C@H](C)[C@@H]2C)[C@H](C)[C@@H](OC2O[C@H](C)C[C@H](N(C)C(C)C)[C@H]2O)[C@@](C)(OC)C[C@@H](C)C(=O)[C@H](C)[C@H]2N(CCc3ccc(Cl)cc3)C(=O)O[C@]12C` (stereo partly drawn): the “Log Ki” value in test [2] (cho) is given as under -7. This molecule also showed a Ki in test [3] of 2.88 nM.

With `CC[C@H]1OC(=O)[C@H](C)[C@@H](OC(=O)N2C(=O)OCC2(C)C)[C@H](C)[C@@H](OC2O[C@H](C)C[C@H](N(C)C(C)C)[C@H]2O)[C@@](C)(OC)C[C@@H](C)C(=O)[C@H](C)[C@H]2N(CCc3ccc(Cl)cc3)C(=O)O[C@]12C` (stereo partly drawn), the values for the Ki in test [2] and in test [3] were 79.4 nM and 8.91 nM, respectively.

On to `CC[C@H]1OC(=O)[C@H](C)[C@@H](OC(=O)N2CCOCC2)[C@H](C)[C@@H](OC2O[C@H](C)C[C@H](N(C)C(C)C)[C@H]2O)[C@@](C)(OC)C[C@@H](C)C(=O)[C@H](C)[C@H]2N(CCc3ccc(Cl)cc3)C(=O)O[C@]12C` (stereo partly drawn), for which the Ki is 5620 nM in test [2] and 427 nM in test [3].

As to `CC[C@H]1OC(=O)[C@H](C)[C@@H](OC(=O)N2C(=O)OC[C@@H]2C)[C@H](C)[C@@H](OC2O[C@H](C)C[C@H](N(C)C(C)C)[C@H]2O)[C@@](C)(OC)C[C@@H](C)C(=O)[C@H](C)[C@H]2N(CCc3ccc(Cl)cc3)C(=O)O[C@]12C` (stereo partly drawn), the Ki in test [2] was 18.6 nM; in test [3], 2.88 nM.

Turning to `CC[C@H]1OC(=O)[C@H](C)[C@@H](OC(=O)N2CCOC2C)[C@H](C)[C@@H](OC2O[C@H](C)C[C@H](N(C)C(C)C)[C@H]2O)[C@@](C)(OC)C[C@@H](C)C(=O)[C@H](C)[C@H]2N(CCc3ccc(Cl)cc3)C(=O)O[C@]12C` (stereo partly drawn), the Ki in test [2] is 794 nM; in test [3] it was 120 nM.

Take `CC[C@H]1OC(=O)[C@H](C)[C@@H](OC(=O)N2C(=O)OC[C@@H]2C)[C@H](C)[C@@H](OC2O[C@H](C)C[C@H](N(C)C3CCCC3)[C@H]2O)[C@@](C)(OC)C[C@@H](C)C(=O)[C@H](C)[C@H]2N(CCc3ccc(Cl)c(Cl)c3)C(=O)O[C@]12C` (stereo partly drawn): the Ki in test [2] was 5.62 nM; in test [3], 0.692 nM. For the same molecule, in test [4], the Kb was 0.135 nM.

`CC[C@H]1OC(=O)[C@H](C)[C@@H](OC(=O)N2C(=O)OC[C@H]2CC(C)C)[C@H](C)[C@@H](OC2O[C@H](C)C[C@H](N(C)C(C)C)[C@H]2O)[C@@](C)(OC)C[C@@H](C)C(=O)[C@H](C)[C@H]2N(CCc3ccc(Cl)cc3)C(=O)O[C@]12C` (stereo partly drawn): the Ki is 275 nM in test [2] and 692 nM in test [3].

Consider `CC[C@H]1OC(=O)[C@H](C)[C@@H](OC(=O)N2C(=O)OC[C@@H]2C)[C@H](C)[C@@H](O[C@@H]2O[C@H](C)C[C@H](N(C)CC3CC3)[C@H]2O)[C@@](C)(OC)C[C@@H](C)C(=O)[C@H](C)[C@H]2N(CCc3ccc(Cl)c(Cl)c3)C(=O)O[C@]12C`, for which the Ki in test [2] is 1.86 nM; in test [3] it was 0.676 nM. For the same molecule, the Kb in test [4] was 1.74 nM.

Take `CC[C@H]1COC(=O)N1C(=O)O[C@H]1[C@H](C)[C@@H](OC2O[C@H](C)C[C@H](N(C)C(C)C)[C@H]2O)[C@@](C)(OC)C[C@@H](C)C(=O)[C@H](C)[C@H]2N(CCc3ccc(Cl)cc3)C(=O)O[C@]2(C)[C@@H](CC)OC(=O)[C@@H]1C` (stereo partly drawn): the Ki in test [2] is 66.1 nM; in test [3], 6.31 nM.

Turning to `CC[C@H]1OC(=O)[C@H](C)[C@@H](OC(=O)N2CCN(C)C2=O)[C@H](C)[C@@H](OC2O[C@H](C)C[C@H](N(C)C(C)C)[C@H]2O)[C@@](C)(OC)C[C@@H](C)C(=O)[C@H](C)[C@H]2N(CCc3ccc(Cl)cc3)C(=O)O[C@]12C` (stereo partly drawn), the inhibition constant (Ki) in test [2] is 4680 nM; in test [3] it was 1230 nM.

In the case of `CC[C@H]1OC(=O)[C@H](C)[C@@H](OC(=O)C2CCCC2)[C@H](C)[C@@H](OC2O[C@H](C)C[C@H](N(C)C(C)C)[C@H]2O)[C@@](C)(OC)C[C@@H](C)C(=O)[C@H](C)[C@H]2N(CCc3ccc(Cl)cc3)C(=O)O[C@]12C` (stereo partly drawn), the results for the Ki in test [2] and in test [3] were 631 nM and 50.1 nM, respectively.

On to `CC[C@H]1OC(=O)[C@H](C)[C@@H](OC(=O)N2C(=O)OC[C@H]2C)[C@H](C)[C@@H](OC2O[C@H](C)C[C@H](N(C)C(C)C)[C@H]2O)[C@@](C)(OC)C[C@@H](C)C(=O)[C@H](C)[C@H]2N(CCc3ccc(Cl)cc3)C(=O)O[C@]12C` (stereo partly drawn), for which the values for the Ki in test [2] and in test [3] were 49 nM and 5.25 nM, respectively.

As to `CCC1CN(C(=O)O[C@H]2[C@H](C)[C@@H](OC3O[C@H](C)C[C@H](N(C)C(C)C)[C@H]3O)[C@@](C)(OC)C[C@@H](C)C(=O)[C@H](C)[C@H]3N(CCc4ccc(Cl)cc4)C(=O)O[C@]3(C)[C@@H](CC)OC(=O)[C@@H]2C)C(=O)O1` (stereo partly drawn), the Ki in test [2] is 562 nM; in test [3], 18.2 nM.
